Results on 21 compounds are retold here after ChEMBL document CHEMBL3763022, “Potent dual inhibitors of Plasmodium falciparum M1 and M17 aminopeptidases through optimization of S1 pocket interactions” (Eur J Med Chem, 2016).

The first test is described as follows: Inhibition of recombinant Plasmodium falciparum M1 aminopeptidase using H-Leu-NHMec as substrate preincubated for 10 mins followed by addition of substrate by spectrofluorimetric analysis. A digest of the protocol:
(§1)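 E. coli-expressed enzymes, purified by Ni-NTA and size exclusion. Preincubation 10 min at 37°C with inhibitor: M1 in 100 mM Tris pH 8.0; M17 in 50 mM Tris pH 8.0, 2 mM CoCl2. Substrate H-Leu-NHMec kept below Km. Fluorescence ex 355/em 460 nm followed to steady-state velocity. Inhibitor range 500pM–500 μM. Ki from Dixon plots (1/V vs [I]).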
The term Ki denotes a dissociation constant, usually derived from enzyme kinetics or from competition with a known ligand. For `CC(C)(C)OC(=O)NC(C(=O)NO)c1ccc(-c2cccc(F)c2)cc1` (configuration not stated), the Ki is 950 nM.
As to `Cn1cc(-c2ccc(CC(NC(=O)C(C)(C)C)C(=O)NO)cc2)cn1` (configuration not stated), the Ki was 39000 nM.
Still for that read-out and setting: in the case of `Cn1cc(-c2ccc(C(NC(=O)C(C)(C)C)C(=O)NO)cc2)cn1` (configuration not stated) it was 11000 nM; in that of `CC(C)(C)OC(=O)NC(C(=O)NO)c1ccc(F)cc1` (configuration not stated), 5300 nM; in that of `CC(C)(C)OC(=O)NC(Cc1ccc(F)cc1)C(=O)NO` (configuration not stated), 18000 nM.
For the compound `CC(C)(C)C(=O)NC(Cc1ccc(Br)cc1)C(=O)NO` (configuration not stated), the Ki was 87000 nM.
As to `CC(C)(C)C(=O)NC(Cc1ccc(F)cc1)C(=O)NO` (configuration not stated), the Ki was found to be 63000 nM.
On to `CC(C)(C)OC(=O)NC(C(=O)NO)c1ccc(-c2ccccc2C(F)(F)F)cc1` (configuration not stated), for which the Ki was determined as 750 nM.
On to `CC(C)(C)OC(=O)NC(C(=O)NO)c1ccc(-c2ccccc2)cc1` (configuration not stated), for which the Ki amounted to 37000 nM.
On to `Cn1cc(-c2ccc(CC(NC(=O)OC(C)(C)C)C(=O)NO)cc2)cn1` (configuration not stated), for which the Ki amounted to 120000 nM.
Take `CC(C)(C)OC(=O)NC(C(=O)NO)c1ccc(-c2cccnc2)cc1` (configuration not stated): the Ki was determined as 1100 nM.
Regarding `CC(C)(C)OC(=O)NC(Cc1ccc(Br)cc1)C(=O)NO` (configuration not stated), the Ki stood at 39000 nM.
Turning to `CC(C)(C)OC(=O)NC(Cc1ccc(-c2ccccc2)cc1)C(=O)NO` (configuration not stated), the Ki was over 500000 nM.
For the compound `CC(C)(C)OC(=O)NC(C(=O)NO)c1ccc(-c2ccc(F)cc2)cc1` (configuration not stated), the Ki came out at 100000 nM.
In the case of `CC(C)(C)OC(=O)NC(C(=O)NO)c1ccc(-c2ccsc2)cc1` (configuration not stated), the Ki was 20000 nM.
Consider `CC(C)(C)OC(=O)NC(C(=O)NO)c1ccc(-c2ccc(C(F)(F)F)cc2)cc1` (configuration not stated), for which the Ki is over 500000 nM.
As for `CC(C)(C)OC(=O)NC(C(=O)NO)c1ccc(-c2cc(F)c(F)c(F)c2)cc1` (configuration not stated), the Ki was found to be 19000 nM.
Turning to `CC(C)(C)C(=O)NC(Cc1ccc(-c2ccccc2)cc1)C(=O)NO` (configuration not stated), the Ki is 27000 nM.
Turning to `CC(C)(C)C(=O)NC(Cc1ccc(I)cc1)C(=O)NO` (configuration not stated), the Ki amounted to 15000 nM.
On to `CC(C)(C)OC(=O)NC(C(=O)NO)c1ccc(-c2cccc(C(F)(F)F)c2)cc1` (configuration not stated), for which the Ki was found to be 2900 nM.
With `CC(C)(C)OC(=O)NC(Cc1ccc(I)cc1)C(=O)NO` (configuration not stated), the Ki came out at 4300 nM.

Another test in a line: Inhibition of recombinant Plasmodium falciparum M17 aminopeptidase using H-Leu-NHMec as substrate preincubated for 10 mins followed by addition of substrate by spectrofluorimetric analysis. A digest of the protocol:
as §1
As for `CC(C)(C)OC(=O)NC(C(=O)NO)c1ccc(-c2cccc(F)c2)cc1` (configuration not stated), the Ki was determined as 130 nM.
`Cn1cc(-c2ccc(CC(NC(=O)C(C)(C)C)C(=O)NO)cc2)cn1` (configuration not stated): the Ki amounted to 740 nM.
On to `Cn1cc(-c2ccc(C(NC(=O)C(C)(C)C)C(=O)NO)cc2)cn1` (configuration not stated), for which the Ki worked out at 7.2 nM.
On to `CC(C)(C)OC(=O)NC(C(=O)NO)c1ccc(F)cc1` (configuration not stated), for which the Ki was determined as 1700 nM.
Take `CC(C)(C)OC(=O)NC(Cc1ccc(F)cc1)C(=O)NO` (configuration not stated): the Ki stood at 2800 nM.
For `CC(C)(C)C(=O)NC(Cc1ccc(Br)cc1)C(=O)NO` (configuration not stated), the Ki worked out at 420 nM.
Take `CC(C)(C)C(=O)NC(Cc1ccc(F)cc1)C(=O)NO` (configuration not stated): the Ki was determined as 37 nM.
In the case of `CC(C)(C)OC(=O)NC(C(=O)NO)c1ccc(-c2ccccc2C(F)(F)F)cc1` (configuration not stated), the inhibition constant (Ki) was 120 nM.
Turning to `CC(C)(C)OC(=O)NC(C(=O)NO)c1ccc(-c2ccccc2)cc1` (configuration not stated), the Ki worked out at 55 nM.
As for `Cn1cc(-c2ccc(CC(NC(=O)OC(C)(C)C)C(=O)NO)cc2)cn1` (configuration not stated), the Ki worked out at 14000 nM.
On to `CC(C)(C)OC(=O)NC(C(=O)NO)c1ccc(-c2cccnc2)cc1` (configuration not stated), for which the Ki is 220 nM.
On to `CC(C)(C)OC(=O)NC(Cc1ccc(Br)cc1)C(=O)NO` (configuration not stated), for which the Ki came out at 7700 nM.
On to `CC(C)(C)OC(=O)NC(Cc1ccc(-c2ccccc2)cc1)C(=O)NO` (configuration not stated), for which the Ki was found to be 5200 nM.
On to `CC(C)(C)OC(=O)NC(C(=O)NO)c1ccc(-c2ccc(F)cc2)cc1` (configuration not stated), for which the Ki came to 74 nM.
In the case of `CC(C)(C)OC(=O)NC(C(=O)NO)c1ccc(-c2ccsc2)cc1` (configuration not stated), the Ki was 64 nM.
For `CC(C)(C)OC(=O)NC(C(=O)NO)c1ccc(-c2ccc(C(F)(F)F)cc2)cc1` (configuration not stated), the inhibition constant Ki is 470 nM.
For the compound `CC(C)(C)OC(=O)NC(C(=O)NO)c1ccc(-c2cc(F)c(F)c(F)c2)cc1` (configuration not stated), the Ki came to 200 nM.
Turning to `CC(C)(C)C(=O)NC(Cc1ccc(-c2ccccc2)cc1)C(=O)NO` (configuration not stated), the Ki came out at 650 nM.
Consider `CC(C)(C)C(=O)NC(Cc1ccc(I)cc1)C(=O)NO` (configuration not stated), for which the Ki amounted to 16 nM.
For the compound `CC(C)(C)OC(=O)NC(C(=O)NO)c1ccc(-c2cccc(C(F)(F)F)c2)cc1` (configuration not stated), the Ki was 140 nM.
Turning to `CC(C)(C)OC(=O)NC(Cc1ccc(I)cc1)C(=O)NO` (configuration not stated), the Ki came out at 21000 nM.
